SUMO1 PPI mod – SUMO1-SIM interaction modulation. P63165. SUMO1 binding to a labelled peptide, TR-FRET, 1 h. inhibition, % at 20 µM. 360,000 compounds, 0.33% hits; in the data active means inhibition above about 37%
DNMT1 inh – inhibitors of human DNMT1; P26358; 360,000 compounds, 0.83% hits; DNMT1 molecular beacon, Hinp1I cleavage, fluorescence; inhibition (reported as % activation of signal), % at 10 µM; in the data active means inhibition above about 50%
STEP block – inhibitors of human striatal-enriched phosphatase STEP. P54829. recombinant STEP, OMFP fluorogenic substrate, fluorescence. AID 588621. inhibition, % at 20 µM. 360,000 compounds, 0.25% hits;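 active means inhibition at 20 µM, scaled per plate between control wells, above about 37%, limit read from the data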
Target sequence (P54829 whole entry, looked up): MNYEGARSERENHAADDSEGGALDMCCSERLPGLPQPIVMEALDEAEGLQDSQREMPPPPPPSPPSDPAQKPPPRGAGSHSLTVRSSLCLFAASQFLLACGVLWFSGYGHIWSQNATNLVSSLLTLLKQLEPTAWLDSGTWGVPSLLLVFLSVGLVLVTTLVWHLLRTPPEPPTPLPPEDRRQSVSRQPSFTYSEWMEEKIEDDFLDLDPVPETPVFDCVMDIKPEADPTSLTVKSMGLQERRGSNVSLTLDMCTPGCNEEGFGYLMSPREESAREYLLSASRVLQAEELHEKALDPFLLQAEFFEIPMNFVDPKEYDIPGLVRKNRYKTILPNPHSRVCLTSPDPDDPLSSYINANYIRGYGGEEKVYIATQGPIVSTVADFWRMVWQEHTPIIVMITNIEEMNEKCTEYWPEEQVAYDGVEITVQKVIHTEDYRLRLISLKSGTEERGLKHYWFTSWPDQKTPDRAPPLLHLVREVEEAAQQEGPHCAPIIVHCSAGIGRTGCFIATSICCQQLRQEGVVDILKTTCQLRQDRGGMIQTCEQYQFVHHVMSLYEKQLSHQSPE
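System: isolated STEP enzyme; schedule: 20 min enzyme reaction at room temperature, protected from light; medium: Bis-Tris buffer pH 6.0, 2.5 mM DTT, 0.005% Tween 20; signal: fluorescence, 480/540 nm; dosing: single compound dose of 20 µM, 1% DMSO final; also added: OMFP substrate, 25 µM final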
Scp1 inh – inhibitors of human Scp-1 phosphatase; Q9GZU7; Recombinant Scp1, phosphopeptide, malachite green phosphate absorbance; inhibition, % at 20 µM; 340,000 compounds, 0.88% hits; AID 493091;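 active means inhibition above about 50% at 20 µM, limit read from the data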
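System: truncated SCP-1 phosphatase (76-261aa); medium: Tris acetate buffer pH 5.5 with MgCl2 and Tween-20; incubation: 45 min room-temperature reaction, 5 min colour, 30 min stabiliser; compound: single 20 µM dose, 1% DMSO; reagent: Phosphorylated 17-residue peptide substrate; read-out: % inhibition at 20 µM; technique: colorimetric free-phosphate detection, absorbance 630 nm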
LMPTP inh – blocks human LMPTP phosphatase | P24666 | recombinant LMPTP-A, OMFP fluorogenic substrate, fluorescence intensity | inhibition, % at 20 µM | 360,000 compounds, 0.22% hits | AID 651560;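 active means compounds that cut the enzyme signal by at least half of the control window in the single-dose screen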
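test system = LMPTP-A | amount = 0.625 nM LMPTP-A final | reagent = fluorogenic phosphatase substrate OMFP at 400 µM final | incubation = 50 min at room temperature | benchmarks = no-enzyme low control, uninhibited high control | medium = Bis-Tris pH 6.0, DTT, detergent | signal = fluorescence intensity of OMFP turnover product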
DNMT1 interf DR – counter-screen for DNMT1 inhibitors: spectral interference, dose response; shares compounds with DNMT1 inh; molecular beacon fluorescence; IC50, µM; 200 tested, under 10 active; AID 602382; call rule not given here
DNMT1 confirm – DNMT1 inhibition confirmation, single concentration. shares compounds with DNMT1 inh. DNMT1 molecular beacon HinP1I cleavage, fluorescence. inhibition, % at 10 µM. 2,300 compounds, 8% hits. AID 602385;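 active means average inhibition of at least 30% in the single-concentration confirmation test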
DNMT1 interf – beacon fluorescence artifact counter-screen; shares compounds with DNMT1 inh; DNMT1 molecular beacon spectral interference counterscreen, fluorescence 485/520; activation (fluorescence interference), % at 10 µM; 2,300 compounds, 1% hits; AID 602387;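 active means activation of at least 30% at 10 µM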;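 further: DNMT1 catalytic domain with a HinP1I cleavage step and a FAM/dabcyl DNA beacon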
Each line names hits and unclear results; the compound was inactive in the other large screens (follow-up assays come after a bar, where shown). Rows were chosen to be rich in hits. Some 1.7% of all compounds tested hit in one or more screens of this group.

CN(CC1CCCO1)S(=O)(=O)c1ccc(C(=O)Nc2nc3cc4c(cc3s2)OCO4)cc1 (stereo unspecified)	DNMT1 inh 64 | DNMT1 confirm inactive | DNMT1 interf inactive
Cc1ccc(-n2nc3c(c2NC(=O)c2ccc(Br)o2)CSC3)c(C)c1	DNMT1 inh 53 | DNMT1 confirm inactive | DNMT1 interf inactive
CCCCN(C(=O)c1cccc(-n2cccc2)c1)c1c(N)n(Cc2ccccc2)c(=O)[nH]c1=O	DNMT1 inh 92.5 (no result: Scp1 inh) | DNMT1 confirm inactive | DNMT1 interf inactive
Cc1cc(=O)n2[nH]c(-c3ccsc3-n3c(C)ccc3C)cc2n1	DNMT1 inh 66.9 | DNMT1 confirm inactive | DNMT1 interf inactive
O=C(OCc1cn([C@@H]2C[C@H](c3ccccc3)N(Cc3cccs3)C[C@H]2O)nn1)c1ccccc1	none (no result: Scp1 inh)
COc1ccc(C(=O)N/C(=C\c2ccc(Cl)cc2)C(=O)NCc2ccncc2)cc1	DNMT1 inh 79 (no result: Scp1 inh) | DNMT1 confirm inactive | DNMT1 interf inactive
CCc1ccc(CN(Cc2cccnc2)C(=O)/C=C/c2ccc(OC)cc2)cc1	DNMT1 inh 56.8 | DNMT1 confirm inactive | DNMT1 interf inactive
CCNc1nc(NCC)n2c(SCC(=O)Nc3ccccc3)nnc2n1	none
O=C(N=Nc1c(O)[nH]c2ccc(Br)cc12)c1cc(-c2cccs2)nc2ccccc12	DNMT1 inh 65 | DNMT1 confirm inactive | DNMT1 interf inactive
Cc1ccc2nc(SCC(=O)NCc3ccccc3Cl)nc(=O)n2c1	none
CCN1C(=O)[C@H]2[C@H]3CN=C(SCC(=O)c4ccccc4)N3[C@@](CC)(C(=O)OC)[C@H]2C1=O	none
O=C(Nc1ccc(Oc2ccccc2)cc1)c1csc(COCCO)n1	DNMT1 inh 63.9 (no result: Scp1 inh) | DNMT1 confirm inactive | DNMT1 interf inactive
Cc1ccccc1N1CCN(C2CCCN(C(=O)c3cc[n+]([O-])cc3)C2)CC1 (stereo unspecified)	none
Cc1ccc(NC(=O)C(C)Sc2nnc3ccccn23)cc1 (stereo unspecified)	none
CN1C[C@@H]2[C@@H]3C(=O)N(C)C(=O)[C@@H]3[C@](C)(C1=O)N2C(=O)c1ccc(Br)cc1	none
O=C(COc1cccc(Br)c1)NN=C1c2ccccc2-c2ccccc21	DNMT1 inh 54 | DNMT1 confirm inactive | DNMT1 interf inactive
CN1/C(=C\C(=O)c2cccc([N+](=O)[O-])c2)Sc2ccccc21	DNMT1 inh 51.5 | DNMT1 confirm inactive | DNMT1 interf inactive
Cc1cccc(Nc2nnc(SCC(=O)c3c(N)n(C4CC4)c(=O)[nH]c3=O)s2)c1	none
CC(C)(C)C1CCC(OCC(O)CN2CCCC2)CC1 (stereo unspecified)	none
CCCCCn1nc(C(=O)N(CC(C)C)c2c(N)n(CCCC)c(=O)[nH]c2=O)c2ccccc2c1=O	none
CCc1ccc2cc(F)cc(F)c2n1	none (no result: Scp1 inh)
COc1ccc(NC(=O)c2ccc(N3C(=O)C4CC=C(Cl)CC4C3=O)cc2)cc1 (stereo unspecified)	none
Cc1ccc(C2C(/C=C3/SC(=S)NC3=O)=C(c3cccs3)Oc3ccccc32)cc1 (stereo unspecified)	DNMT1 inh 83 | DNMT1 interf DR inactive | DNMT1 confirm 72 | DNMT1 interf inactive
COc1ccc(CCn2c(N)c(C(=O)NCc3ccco3)c3nc4ccccc4nc32)cc1OC	SUMO1 PPI mod 44, DNMT1 inh 54 | DNMT1 confirm inactive | DNMT1 interf inactive
COc1ccc(/C=C/C(=O)NCc2cccnc2)cc1	none
Cc1ccccc1OCC(=O)NCCCNC(=O)c1ccncc1	DNMT1 inh 77.5 | DNMT1 confirm inactive | DNMT1 interf inactive
O=C(O)c1ccc2nc(-c3ccco3)c(-c3ccco3)nc2c1	SUMO1 PPI mod 40, DNMT1 inh 100 | DNMT1 confirm inactive | DNMT1 interf inactive
COc1cccc(Oc2nc(N)ncc2[N+](=O)[O-])c1	none
COc1ccccc1CNC(=O)COC(=O)c1cc(-c2ccco2)nc2ccccc12	DNMT1 inh 100, Scp1 inh 83 | DNMT1 interf DR inactive | DNMT1 confirm inactive | DNMT1 interf inactive

Bioassay records (PubChem BioAssay)
